ChEMBL document CHEMBL1124769, “Retinobenzoic acids. 5. Retinoidal activities of compounds having a trimethylsilyl or trimethylgermyl group(s) in human promyelocytic leukemia cells HL-60” (1990)

Tests used:
HL-60 [1] = assay: Ability to induce differentiation of human promyelocytic leukemia cell line HL-60 to mature granulocytes.; assay type: functional; settings: for EC50: read-out: ED50 (the source's name)
Summary of the method: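 HL-60 cells in RPMI1640 with 5% FCS, penicillin G and streptomycin, at 37 °C in 5% CO2. Seeded at ~8 × 10^4 cells/mL and exposed 4 days to compound from a 0.2 mM ethanol stock (final ethanol <0.5%, ethanol-only controls). Read by Wright-Giemsa differential counts and NBT reduction (0.2% NBT plus TPA, 20 min, 37 °C), ≥200 cells each. ED50 from NBT data (van der Waerden method).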

HL-60 [2] = assay: Relative activity against human promyelocytic leukemia HL-60 cells.; assay type: functional
Summary of the method: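 Relative activity was computed as ED50 of retinoic acid ÷ ED50 of test compound × 100. Both ED50s came from concurrent 4-day HL-60 NBT-reduction differentiation assays spanning 5 orders of magnitude in concentration, each run at least twice. Values are representative ones or means.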

| Molecule | EC50 (HL-60 [1]) [nM] | Relative activity (HL-60 [2]) | ED50 (HL-60 [1]) [nM] |
| --- | --- | --- | --- |
| CC(C)c1cccc(NC(=O)c2ccc(C(=O)O)cc2)c1 | 680 | – | – |
| CC(C)(C)c1cc(C(=O)/C=C/c2ccc(C(=O)O)cc2)cc(C(C)(C)C)c1 | – | 640 | – |
| CCc1ccc(C(=O)/C=C/c2ccc(C(=O)O)cc2)cc1CC | 170 | – | – |
| C[Si](C)(C)c1cc(C(=O)Nc2ccc(C(=O)O)cc2)cc([Si](C)(C)C)c1 [AMSILAROTENE] | 9.2 | 52.7 | – |
| CC1(C)CCC(C)(C)c2cc(NC(=O)c3ccc(C(=O)O)cc3)ccc21 [TAMIBAROTENE] | 0.79 | – | – |
| C[Si](C)(C)c1cccc(/C=C/c2ccc(C(=O)O)cc2)c1 | 1 | 85 | – |
| C[Si](C)(C)c1cc(NC(=O)c2ccc(C(=O)O)cc2)cc([Si](C)(C)C)c1 | 30 | 13 | – |
| CC1=C(/C=C/C(C)=C/C=C/C(C)=C/C(=O)O)C(C)(C)CCC1 [TRETINOIN] | 2.4 | 100 | – |
| C[Si](C)(C)c1cc(C(=O)/C=C/c2ccc(C(=O)O)cc2)cc([Si](C)(C)C)c1 | 0.14 | 860 | – |
| CC(C)(C)c1cc(C(=O)Nc2ccc(C(=O)O)cc2)cc(C(C)(C)C)c1 | 48 | 5.6 | – |
| C[Si](C)(C)c1cccc(C(=O)/C=C/c2ccc(C(=O)O)cc2)c1 | 44 | 1.8 | – |
| CC(C)(C)c1cccc(C(=O)/C=C/c2ccc(C(=O)O)cc2)c1 | 160 | 0.81 | – |
| C[Si](C)(C)c1cccc(NC(=O)c2ccc(C(=O)O)cc2)c1 | 85 | 2.4 | – |
| CC(C)(C)c1cc(NC(=O)c2ccc(C(=O)O)cc2)cc(C(C)(C)C)c1 | 36 | 15 | – |
| 4-[3-Oxo-3-(3-trimethylgermanyl-phenyl)-propenyl]-benzoic acid (Ch60G) | – | 4.5 | 40 |
| 4-[3-(2,5-Bis-trimethylgermanyl-phenyl)-3-oxo-propenyl]-benzoic acid (Ch55G) | – | 1000 | 0.21 |
| CC(C)(C)c1cccc(NC(=O)c2ccc(C(=O)O)cc2)c1 | 700 | 0.32 | – |
| N-(3,5-Bis-trimethylgermanyl-phenyl)-terephthalamic acid (Am55G) | – | 15 | 42 |
| CC(C)(C)c1ccc(C(=O)/C=C/c2ccc(C(=O)O)cc2)cc1 | – | 3.9 | – |
| CC(C)(C)c1cccc(/C=C/c2ccc(C(=O)O)cc2)c1 | – | 13 | – |
